Laboratory results as given in ChEMBL document CHEMBL5030567, “Macrocyclic Inhibitors of HGF-Activating Serine Proteases Overcome Resistance to Receptor Tyrosine Kinase Inhibitors and Block Lung Cancer Progression” (J Med Chem, 2021).
≈ marks a conversion by molar mass, not a printed value. Calls of active or inactive are those of the source. No cut-off for these calls is given here.

How the values were obtained:
Serine protease hepsin [1] = target: T1, Serine protease hepsin (Homo sapiens, UniProt P05981); experiment: Inhibition of recombinant human C-terminal 10-His tagged hepsin (Arg45 to Leu417) expressed in mouse myeloma cells mediated pro-HGF activation preincubated for 30 mins followed by pro-HGF addition and measured after 1 hr by immunoblotting analysis
Procedure, shortened: (§1)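 Recombinant pro-HGF (10 ng) incubated one hour with matriptase (1 nM), hepsin (10 nM) or HGFA (5 nM), with or without inhibitor. Processing detected by immunoblot with a polyclonal antibody recognizing pro-HGF and the HGF alpha and beta chains; active HGF served as positive control.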

HCC827 [2] = experiment: Cytotoxicity against human HCC827 cells assessed as reduction in cell viability at 0.1 to 1 uM after 72 hrs by crystal violet staining based assay; conditions: dose 0.1-1 µM
[3] = target: T2, Suppressor of tumorigenicity 14 protein (Homo sapiens) (UniProt Q9Y5Y6); experiment: Inhibition of recombinant human N-terminal met-His6-tagged matriptase catalytic domain (Gly596 to Val855 residues) expressed in Escherichia coli mediated pro-HGF activation preincubated for 30 mins followed by pro-HGF addition and measured after 1 hr by immunoblotting analysis; procedure, shortened: as §1
T2 sequence (whole entry): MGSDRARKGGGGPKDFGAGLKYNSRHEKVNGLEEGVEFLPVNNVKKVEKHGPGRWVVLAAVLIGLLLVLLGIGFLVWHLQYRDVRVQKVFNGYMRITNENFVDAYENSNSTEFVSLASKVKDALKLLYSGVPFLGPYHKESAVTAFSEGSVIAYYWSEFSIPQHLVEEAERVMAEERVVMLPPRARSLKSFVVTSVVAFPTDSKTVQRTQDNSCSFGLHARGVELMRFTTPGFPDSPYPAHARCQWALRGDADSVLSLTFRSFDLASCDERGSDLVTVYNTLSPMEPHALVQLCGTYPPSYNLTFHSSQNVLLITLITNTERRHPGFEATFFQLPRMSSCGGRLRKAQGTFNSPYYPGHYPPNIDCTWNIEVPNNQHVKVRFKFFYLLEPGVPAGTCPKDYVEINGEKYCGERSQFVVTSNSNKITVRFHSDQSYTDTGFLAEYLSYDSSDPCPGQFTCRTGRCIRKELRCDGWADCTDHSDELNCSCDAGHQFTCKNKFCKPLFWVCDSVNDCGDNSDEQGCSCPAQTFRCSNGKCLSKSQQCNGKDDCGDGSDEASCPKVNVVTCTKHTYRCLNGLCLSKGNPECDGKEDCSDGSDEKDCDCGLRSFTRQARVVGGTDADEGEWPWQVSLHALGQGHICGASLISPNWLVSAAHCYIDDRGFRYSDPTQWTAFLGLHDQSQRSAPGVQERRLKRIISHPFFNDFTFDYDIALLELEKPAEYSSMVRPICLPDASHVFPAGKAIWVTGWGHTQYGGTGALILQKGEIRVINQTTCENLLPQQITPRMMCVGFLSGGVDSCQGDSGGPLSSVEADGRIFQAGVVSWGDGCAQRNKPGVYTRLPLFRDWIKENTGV

Serine protease hepsin [4] = target: T1, Serine protease hepsin; experiment: Inhibition of recombinant human C-terminal 10-His tagged hepsin (Arg45 to Leu417) expressed in mouse myeloma cells using Boc-QAR-AMC as substrate preincubated for 30 mins followed by substrate addition by fluorescence based assay; assay type: single protein
Procedure, shortened: (§2)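 Inhibitor in 11-point serial dilution (0-20 µM final, 2% DMSO) pre-incubated 30 min at room temperature with enzyme in TNC buffer (25 mM Tris, 150 mM NaCl, 5 mM CaCl2, 0.01% Triton X-100, pH 8). […] Hepsin activated beforehand 24 h at 37°C. Fluorescence ex 380/em 460 nm kinetic; four-parameter fit of velocities; mean of three experiments.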

[5] = Toxicity in NSG mouse assessed as body weight loss at 10 to 50 mg/kg, ip administered for 7 days; assay type: organism-based; conditions: in vivo, dose 10-50 mg/kg, time 7 day
[6] = Stability in human liver microsomes assessed as half life; assay type: ADME, Microsome
[7] = Acute toxicity in NSG mouse at 10 to 50 mg/kg, ip administered for 7 days; assay type: organism-based; conditions: in vivo, dose 10-50 mg/kg, time 7 day
[8] = Toxicity in NSG mouse at 20 mg/kg, ip administered daily for 7 days; assay type: organism-based; conditions: in vivo, time 7 day
[9] = target: T3, Hepatocyte growth factor activator serine protease (Homo sapiens) (UniProt Q04756); experiment: Inhibition of recombinant human HGFA serine protease domain mediated pro-HGF activation preincubated for 30 mins followed by pro-HGF addition and measured after 1 hr by immunoblotting analysis; procedure, shortened: as §1
T3 sequence (whole entry): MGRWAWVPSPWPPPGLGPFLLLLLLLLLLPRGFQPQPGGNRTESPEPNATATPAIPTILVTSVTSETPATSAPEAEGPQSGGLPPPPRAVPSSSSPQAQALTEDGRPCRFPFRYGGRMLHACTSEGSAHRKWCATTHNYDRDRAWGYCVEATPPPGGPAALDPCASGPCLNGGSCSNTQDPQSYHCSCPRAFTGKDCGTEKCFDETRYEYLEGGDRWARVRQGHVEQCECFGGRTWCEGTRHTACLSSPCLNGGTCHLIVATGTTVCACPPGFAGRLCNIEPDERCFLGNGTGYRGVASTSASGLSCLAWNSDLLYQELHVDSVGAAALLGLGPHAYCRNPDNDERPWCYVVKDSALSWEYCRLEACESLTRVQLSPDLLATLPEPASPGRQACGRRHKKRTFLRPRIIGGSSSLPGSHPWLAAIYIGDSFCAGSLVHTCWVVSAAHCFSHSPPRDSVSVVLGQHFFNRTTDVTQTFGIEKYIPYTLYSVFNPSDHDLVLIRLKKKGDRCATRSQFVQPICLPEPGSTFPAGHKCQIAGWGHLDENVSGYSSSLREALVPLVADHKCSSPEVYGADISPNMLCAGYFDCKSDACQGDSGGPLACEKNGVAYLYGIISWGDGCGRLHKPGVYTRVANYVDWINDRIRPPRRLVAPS

[10] = Plasma protein binding in mouse assessed as unbound fraction; assay type: ADME, cell-free
[11] = Toxicity in hHGF knock in NSG mouse xenografted with human NCI-H596 cells at 20 mg/kg, ip administered daily for 14 to 16 days; assay type: organism-based; conditions: in vivo, time 14-16 day
[12] = Stability in mouse plasma assessed as half life; assay type: ADME, cell-free
HCC827 [13] = experiment: Inhibition of pro-HGF stimulated wound healing in human HCC827 cells preincubated for 30 mins followed by pro-HGF stimulation and measured after 24 hrs by crystal violet staining based assay; assay type: functional, cell-based
Procedure, shortened: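 HCC827 monolayers grown to confluence, serum-starved overnight, then scratched. Cells were pre-incubated 30 min with inhibitor (10 µM) and stimulated with HGF or pro-HGF for 24 h. Wells stained with crystal violet to score closure. n=3; one-way ANOVA versus pro-HGF alone.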

EBC-1 = experiment: Cytotoxicity against human EBC-1 cells assessed as reduction in cell viability preincubated with compound and pro-HGF for 24 hrs followed by JNJ-38877605 addition and measured after 48 hrs by CellTiter-Glo assay; assay type: functional, cell-based; conditions: time 72.0 hrs
Procedure, shortened: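 EBC-1 cells pre-incubated 24 h with pro-HGF (100 ng/ml) with or without compound (1 µM), then given MET kinase inhibitor JNJ-38877605 (25 nM). Viability read by CellTiter-Glo after 48 h. Means±S.E.M., n=3; one-way ANOVA with Dunnett's test.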

[14] = Stability in mouse liver microsomes assessed as half life; assay type: ADME, Microsome
[15] = Stability in human plasma assessed as half life; assay type: ADME, cell-free
[16] = Solubility of compound at pH 7.4; assay type: physicochemical; conditions: buffer
[17] = Half life in mouse plasma at 20 mg/kg, ip; assay type: ADME, organism-based; conditions: in vivo, 20 mg/kg
NCI-H596 = experiment: Antitumor activity against human NCI-H596 cells xenografted in hHGF knock in NSG mouse assessed as tumor growth inhibition at 20 mg/kg, ip administered daily for 14 to 16 days; assay type: functional, organism-based; conditions: time 14-16 day
[18] = target: T4, Suppressor of tumorigenicity 14 protein (Homo sapiens, UniProt Q9Y5Y6); experiment: Inhibition of recombinant human N-terminal met-His6-tagged matriptase catalytic domain (Gly596 to Val855 residues) expressed in Escherichia coli using Boc-QAR-AMC as substrate preincubated for 30 mins followed by substrate addition by fluorescence based assay; procedure, shortened: as §2
T4 sequence (Q9Y5Y6 whole entry): T2 sequence (whole entry)

HCC827 [19] = experiment: Cytotoxicity against human HCC827 cells assessed as reduction in cell viability at 0.1 to 1 uM after 72 hrs in presence of pro-HGF by crystal violet staining based assay; conditions: dose 0.1-1 µM

T1 sequence (P05981 1-162 limits assumed): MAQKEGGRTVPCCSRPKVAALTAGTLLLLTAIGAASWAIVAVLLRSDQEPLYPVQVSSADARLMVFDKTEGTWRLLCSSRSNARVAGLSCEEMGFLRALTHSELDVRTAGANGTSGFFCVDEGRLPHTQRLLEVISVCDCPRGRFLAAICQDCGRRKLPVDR
T1 sequence (P05981 163-417 limits assumed): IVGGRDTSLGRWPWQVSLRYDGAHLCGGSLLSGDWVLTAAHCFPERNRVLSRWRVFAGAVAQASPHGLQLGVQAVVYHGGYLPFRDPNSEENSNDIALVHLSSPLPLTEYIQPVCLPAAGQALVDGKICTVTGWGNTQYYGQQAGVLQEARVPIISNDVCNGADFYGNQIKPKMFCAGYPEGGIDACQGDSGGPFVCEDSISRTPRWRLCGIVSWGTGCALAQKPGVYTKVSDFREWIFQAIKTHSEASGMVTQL

With `CC(=O)N[C@H]1CC(=O)NCCCC[C@@H](C(=O)N[C@@H](CCCNC(=N)N)C(=O)c2nc3ccccc3s2)NC(=O)[C@H](CC(C)C)NC1=O` the inhibition (Serine protease hepsin [1]) was “Active”, the Activity (HCC827 [2]) was “inactive” and the inhibition [3] was “Active”. The IC50 (Serine protease hepsin [4]) was 11 nM, the Activity [5] was “Non-Toxic” and the t1/2 [6] was over 2.42 h. For the same compound, the Activity [7] was “Non-Toxic”, the Activity [8] was “Non-Toxic” and the inhibition [9] was “inactive”. For the same compound, the fraction unbound [10] was 0.286, the Activity [11] was “Non-Toxic” and the t1/2 [12] was 3.7 h. The inhibition (HCC827 [13]) was “Active”, the Activity (EBC-1) was “Active” and the t1/2 [14] was over 2.42 h. It also gave a t1/2 [15] of over 4.82 h, a solubility [16] of 11 µM (≈ 7.39 µg/mL) and a t1/2 [17] of 8.7 h. For the same compound, the Activity (NCI-H596) was “Active”, the IC50 [18] was 2.2 nM and the Activity (HCC827 [19]) was “Active”.
